Assay results published in ChEMBL document CHEMBL1136798, “Synthesis and pharmacological characterization of a series of geometrically constrained 5-HT(2A/2C) receptor ligands” (J Med Chem, 2003).
Activity calls are given as the source filed them.

Legend:
[1] = target: T1, 5-hydroxytryptamine receptor 2A (Rattus norvegicus, UniProt P14842); experiment: In vitro binding to 5-hydroxytryptamine 2A receptor using [125 I]-DOI
In short: (§1)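 Stably transfected cells expressing the rat 5-HT2A or rat 5-HT2C receptor were harvested as frozen pellets. Nonspecific binding was set with 10 µM cinanserin (5-HT2A) or 10 µM mianserin (5-HT2C). Bound label was collected on PEI-soaked GF/B filters and counted by scintillation.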

[2] = target: T2, 5-hydroxytryptamine receptor 1A (Homo sapiens, UniProt P08908); experiment: Tested in vitro for its ability to bind to 5-hydroxytryptamine 1A receptor using [3H]8-OH-DPAT as radioligand
T2 sequence (P08908 whole entry): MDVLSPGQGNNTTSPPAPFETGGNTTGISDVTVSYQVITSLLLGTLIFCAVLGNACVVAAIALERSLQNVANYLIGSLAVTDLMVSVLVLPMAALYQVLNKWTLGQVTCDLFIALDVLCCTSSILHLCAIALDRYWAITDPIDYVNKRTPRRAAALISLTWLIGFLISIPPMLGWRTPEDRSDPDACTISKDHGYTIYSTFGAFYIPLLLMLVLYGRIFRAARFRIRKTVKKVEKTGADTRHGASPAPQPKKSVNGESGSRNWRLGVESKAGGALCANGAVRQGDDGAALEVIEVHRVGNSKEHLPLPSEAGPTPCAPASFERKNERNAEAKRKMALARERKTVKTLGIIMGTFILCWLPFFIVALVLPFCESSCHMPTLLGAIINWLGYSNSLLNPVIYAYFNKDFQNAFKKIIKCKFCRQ
In short: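 Human 5-HT1A receptor stably expressed in cells, used as harvested pellets. Competition used 2.0 nM [3H]-8-OH-DPAT in Tris/EDTA/MgCl2 buffer at pH 7.4, for 60 min at 25 °C. Nonspecific binding was defined with 10 µM 5-HT. Bound label was collected by filtration and counted by scintillation.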

[3] = target: T1, 5-hydroxytryptamine receptor 2A; experiment: (§2) Tested for its ability to activate phospholipase C by quantification of IP3 at cloned rat 5-hydroxytryptamine 2A receptor
In short: (§3)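 They were pretreated for 15 min with 10 µM pargyline/10 mM LiCl, then exposed to drug for 30 min at 37 °C. Formic acid stopped the reaction. [3H]inositol phosphates were separated on Dowex-1 columns. Efficacy is expressed relative to serotonin.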

[4] = species on record: Rattus norvegicus; experiment: Maximum 5-HT stimulation was determined […]; type: functional
In short: as §3, with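 “Rat 5-HT2A-expressing cells at 70% confluency were labelled for 18-20 h with 1.0 µCi/mL [3H]-myo-inositol. They” for “They”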

[5] = target: T3, 5-hydroxytryptamine receptor 2C (Rattus norvegicus, UniProt P08909); experiment: In vitro binding to 5-hydroxytryptamine 2C receptor using [125 I]-DOI; in short: as §1
T3 sequence (P08909 whole entry): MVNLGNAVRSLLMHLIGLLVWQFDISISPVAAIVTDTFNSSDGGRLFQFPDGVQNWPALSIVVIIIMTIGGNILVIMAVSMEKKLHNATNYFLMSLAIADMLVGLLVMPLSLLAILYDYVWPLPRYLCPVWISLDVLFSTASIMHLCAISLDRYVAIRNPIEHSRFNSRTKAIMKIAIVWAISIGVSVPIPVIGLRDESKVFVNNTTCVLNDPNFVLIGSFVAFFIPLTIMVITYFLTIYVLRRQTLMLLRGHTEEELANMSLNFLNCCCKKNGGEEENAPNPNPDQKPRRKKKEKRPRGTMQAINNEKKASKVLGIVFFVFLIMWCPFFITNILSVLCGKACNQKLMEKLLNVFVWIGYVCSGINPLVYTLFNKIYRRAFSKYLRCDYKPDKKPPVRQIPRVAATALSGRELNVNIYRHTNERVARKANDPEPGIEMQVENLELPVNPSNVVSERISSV

[6] = target: T1, 5-hydroxytryptamine receptor 2A; experiment: Tested in vitro for its ability to bind to 5-hydroxytryptamine 2A receptor using [125 I]-DOI as radioligand
In short: as §1, with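 “pellets. Competition used 0.20 nM [125I]-DOI in 50 mM Tris, 0.1 mM EDTA, 10 mM MgCl2, pH 7.4, for 60 min at 25 °C.” for “pellets.”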

[7] = target: T1, 5-hydroxytryptamine receptor 2A; experiment: as §2; remark: listed apart in the source
In short: as §3, with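 “Rat 5-HT2A-expressing cells at 70% confluency were labelled for 18-20 h with 1.0 µCi/mL [3H]-myo-inositol. They” for “They”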

[8] = species on record: Rattus norvegicus; experiment: Compound was tested for effective dose in LSD trained rats; type: functional
[9] = species on record: Rattus norvegicus; experiment: Compound was tested for effective dose in DOI trained rats; type: functional
[10] = species on record: Rattus norvegicus; experiment: Maximum 5-HT stimulation was determined at 10 uM […]; type: functional
[11] = system: Rattus norvegicus; experiment: Compound was tested for effective dose in LSD trained rats; Partial substitution at 1-6 uM/Kg (0.36-[…]); type: functional, organism-based
[12] = system: Rattus norvegicus; experiment: Compound was tested for effective dose in DOI trained rats; Partial substitution at 1-6 uM/Kg (0.36-[…]); type: functional, organism-based
[13] = target: T1, 5-hydroxytryptamine receptor 2A; experiment: Tested for its ability to activate phospholipase c by quantification of IP3 at cloned rat 5-hydroxytryptamine 2A receptor
In short: as §3, with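 “Rat 5-HT2A-expressing cells at 70% confluency were labelled for 18-20 h with 1.0 µCi/mL [3H]-myo-inositol. They” for “They”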

T1 sequence (P14842 whole entry): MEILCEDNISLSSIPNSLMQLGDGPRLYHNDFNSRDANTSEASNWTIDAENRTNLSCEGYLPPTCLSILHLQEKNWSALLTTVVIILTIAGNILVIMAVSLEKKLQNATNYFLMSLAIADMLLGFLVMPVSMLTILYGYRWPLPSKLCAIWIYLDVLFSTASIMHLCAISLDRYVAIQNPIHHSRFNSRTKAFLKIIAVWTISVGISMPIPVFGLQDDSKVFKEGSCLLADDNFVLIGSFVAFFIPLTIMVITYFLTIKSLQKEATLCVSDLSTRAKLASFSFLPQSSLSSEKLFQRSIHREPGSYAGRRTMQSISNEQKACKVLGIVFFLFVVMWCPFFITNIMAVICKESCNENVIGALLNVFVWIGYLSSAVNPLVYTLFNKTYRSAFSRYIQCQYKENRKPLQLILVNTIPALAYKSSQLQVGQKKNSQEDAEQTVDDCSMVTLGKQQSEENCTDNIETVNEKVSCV

Question: What does the source list for `COc1cc(Br)c2c3c1C[C@H](N)C[C@@H]3CO2` (relative stereo)?
Answer: Ki [1]: 16 nM; Ki [2]: 960 nM; EC50 [3]: 2090 nM; Max [4]: 63%; Ki [5]: 4 nM

Question: Which results are given for `COc1cc(Br)c2c3c1[C@H](CN)CC[C@H]3CO2`?
Answer: Ki [2]: 550 nM; Ki [6]: 9.3 nM; Max [4]: 37%; EC50 [7]: 340 nM; Ki [5]: 4.9 nM

Question: For `CN(C)CCc1c[nH]c2cccc(O)c12` [PSILOCIN], which Ki [1] is on record?
Answer: 25 nM

Question: And the EC50 [3]?
Answer: 2300 nM

Question: And the Max [4]?
Answer: 46%

Question: How did the ED50 [8] turn out when `COc1cc(CC(C)N)c(OC)cc1Br` (configuration not stated) [BROLAMFETAMINE] was run?
Answer: 1.06 µmol/kg

Question: What about the ED50 [9] of the same compound?
Answer: 0.091 µmol/kg

Question: What about the Max [4] of the same compound?
Answer: 79%

Question: `COc1ccc2occ3c2c1[C@H](CN)CC3` was tested. Which Ki [1] did it give?
Answer: 200 nM

Question: What about the Ki [2] of the same compound?
Answer: 860 nM

Question: And the EC50 [3]?
Answer: > 10000 nM

Question: What about the Max [10] of the same compound?
Answer: 10%

Question: What about the Ki [5] of the same compound?
Answer: 11 nM

Question: With `COc1cc(Br)c2occ3c2c1[C@H](CN)CC3` as the compound, how does the Ki [1] read?
Answer: 2.6 nM

Question: What about the Ki [2] of the same compound?
Answer: 105 nM

Question: What about the PS [11] of the same compound?
Answer: Partially active

Question: And the EC50 [3]?
Answer: 120 nM

Question: And the PS [12]?
Answer: Partially active

Question: What about the Max [4] of the same compound?
Answer: 33%

Question: What about the Ki [5] of the same compound?
Answer: 1.1 nM

Question: For `COc1ccc2c3c1[C@H](CN)CC[C@H]3CO2`, which Ki [1] is on record?
Answer: 310 nM

Question: And the Ki [2]?
Answer: 1000 nM

Question: What about the Ki [5] of the same compound?
Answer: 34 nM

Question: For `COc1cc(Br)c2c3c1[C@H](CN)CC[C@@H]3CO2`, which Ki [1] is on record?
Answer: 8.7 nM

Question: What about the Ki [2] of the same compound?
Answer: 520 nM

Question: And the EC50 [3]?
Answer: 1100 nM

Question: What about the Max [4] of the same compound?
Answer: 49%

Question: What about the Ki [5] of the same compound?
Answer: 2.8 nM

Question: Which Ki [1] does the source give for `COc1ccc2c3c1[C@H](CN)CC[C@@H]3CO2` here?
Answer: 700 nM

Question: What about the Ki [2] of the same compound?
Answer: 3000 nM

Question: What about the Ki [5] of the same compound?
Answer: 59 nM

Question: How did the Max [4] turn out when `CCN(CC)C(=O)[C@@H]1C=C2c3cccc4[nH]cc(c34)C[C@H]2N(C)C1` [LYSERGIDE] was run?
Answer: 22%

Question: With `COc1cc(CCN)cc(OC)c1OC` [MESCALINE] as the compound, how does the EC50 [13] read?
Answer: 2600 nM

Question: And the Max [4]?
Answer: 92%
